Source: ChEMBL document CHEMBL1287672, “Synthesis of new 4-aminoquinolines and quinoline-acridine hybrids as antimalarial agents” (2010)
Values after ≈ are worked out from the molar mass of the structure shown. Active and inactive are the calls of the source. No cut-off for these calls is given here.

Legend:
Plasmodium falciparum = experiment: Antimalarial activity against Plasmodium falciparum NF 54 assessed as inhibition of maturation into schizont stage after 36 to 40 hrs; assay type: functional
How it was run: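 Synchronous ring-stage NF-54 parasites (5% D-sorbitol synchronization) in RPMI-1640 with 25 mM HEPES, 1% D-glucose, 0.23% sodium bicarbonate and 10% heat-inactivated human serum. Start at 1% parasitemia, 3% hematocrit. Compounds tested in duplicate wells, 37 °C, candle jar, 36–40 h. Giemsa-stained smears read by microscopy. MIC is the lowest tested concentration blocking full maturation to schizonts. Chloroquine reference.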

Plasmodium yoelii [1] = experiment: Antimalarial activity against chloroquine-resistant Plasmodium yoelii infected in Swiss mice (Mus musculus) assessed as mice (Mus musculus) survival at 50 mg/kg, intraperitoneal for 4 days relative to control; assay type: functional, organism-based; set-up: dose 50 mg/kg
How it was run: (§1)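 Swiss mice were inoculated with 1 × 10^6 P. yoelii N-67 parasitized RBC on day 0. Groups of five were dosed once daily on days 0–3 with compound as an aqueous suspension with a few drops of Tween 80. Intraperitoneal doses were given in 0.2 mL and oral doses in 0.1 mL. The read-out was the number of mice alive on day 28.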

Plasmodium yoelii [2] = experiment: Antimalarial activity against chloroquine-resistant Plasmodium yoelii infected in Swiss mice (Mus musculus) assessed as suppression of parasitaemia at 50 mg/kg, intraperitoneal for 4 days relative to control; assay type: functional
How it was run: (§2)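 Swiss mice were infected on day 0 with 1 × 10^6 RBC parasitized by P. yoelii N-67. Five mice per group were dosed once daily on days 0–3 with a Tween 80 aqueous suspension, given ip in 0.2 mL or orally in 0.1 mL. Parasitemia was read from thin Giemsa smears on day 4. Suppression was calculated from group means as [(C − T)/C] × 100 against untreated controls.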

Plasmodium yoelii [3] = experiment: Antimalarial activity against chloroquine-resistant Plasmodium yoelii infected in Swiss mice (Mus musculus) assessed as suppression of parasitaemia at 100 mg/kg, peroral for 4 days relative to control; assay type: functional; details: route oral; how it was run: as §2
Plasmodium yoelii [4] = experiment: Antimalarial activity against chloroquine-resistant Plasmodium yoelii infected in Swiss mice (Mus musculus) assessed as mice (Mus musculus) survival at 25 mg/kg, intraperitoneal for 4 days relative to control; assay type: functional, organism-based; set-up: dose 25 mg/kg; how it was run: as §1
Plasmodium yoelii [5] = experiment: Antimalarial activity against chloroquine-resistant Plasmodium yoelii infected in Swiss mice (Mus musculus) assessed as suppression of parasitaemia at 25 mg/kg, intraperitoneal for 4 days relative to control; assay type: functional; how it was run: as §2
Plasmodium yoelii [6] = experiment: Antimalarial activity against chloroquine-resistant Plasmodium yoelii infected in Swiss mice (Mus musculus) assessed as mice (Mus musculus) survival at 100 mg/kg, peroral for 4 days relative to control; assay type: functional, organism-based; set-up: dose 100 mg/kg; how it was run: as §1

SMILES	MIC (Plasmodium falciparum)	further results
O=[N+]([O-])c1ccccc1N1CCN(CCCNc2ccnc3cc(Cl)ccc23)CC1	10 µg/mL (≈ 23.5 µM)	
COc1ccc2nc3cc(Cl)ccc3c(NCCCN3CCN(c4ccnc5cc(Cl)ccc45)CC3)c2c1	1 µg/mL (≈ 1.83 µM)	
O=[N+]([O-])c1cccnc1N1CCN(CCNc2ccnc3cc(Cl)ccc23)CC1	10 µg/mL (≈ 24.2 µM)	
O=[N+]([O-])c1cccnc1N1CCN(CCCNc2ccnc3cc(Cl)ccc23)CC1	10 µg/mL (≈ 23.4 µM)	
CCN(CC)CCCC(C)Nc1ccnc2cc(Cl)ccc12 (configuration not stated) [CHLOROQUINE]	0.125 µg/mL (≈ 0.391 µM)	
COc1ccc2nc3cc(Cl)ccc3c(Nc3cccc(Nc4ccnc5cc(Cl)ccc45)c3)c2c1	0.25 µg/mL (≈ 0.489 µM)	Activity (Plasmodium yoelii [1]): inactive; Activity (Plasmodium yoelii [2]): 100%
Clc1ccc2c(NCCN3CCN(c4ccccn4)CC3)ccnc2c1	10 µg/mL (≈ 27.2 µM)	
N#CC1(c2ccccc2)CCN(CCCNc2ccnc3cc(Cl)ccc23)CC1	2 µg/mL (≈ 4.94 µM)	
Cc1ccc([N+](=O)[O-])c(N2CCN(CCNc3ccnc4cc(Cl)ccc34)CC2)c1	10 µg/mL (≈ 23.5 µM)	
Clc1ccc2c(NCCN3CCc4ccccc4C3)ccnc2c1	2 µg/mL (≈ 5.92 µM)	
Clc1ccc2c(NCCCN3CCN(c4ccccn4)CC3)ccnc2c1	0.125 µg/mL (≈ 0.327 µM)	Activity (Plasmodium yoelii [3]): 100%; Activity (Plasmodium yoelii [4]): Active; Activity (Plasmodium yoelii [1]): Active; Activity (Plasmodium yoelii [5]): 100%; Activity (Plasmodium yoelii [6]): Active; Activity (Plasmodium yoelii [2]): 100%
O=[N+]([O-])c1ccccc1N1CCN(CCNc2ccnc3cc(Cl)ccc23)CC1	10 µg/mL (≈ 24.3 µM)	
Cc1ccc([N+](=O)[O-])c(N2CCN(CCCNc3ccnc4cc(Cl)ccc34)CC2)c1	10 µg/mL (≈ 22.7 µM)	
Clc1ccc2c(NCCCN3CCc4ccccc4C3)ccnc2c1	0.031 µg/mL (≈ 0.0881 µM)	Activity (Plasmodium yoelii [1]): inactive; Activity (Plasmodium yoelii [2]): 100%
COc1ccc2nc3cc(Cl)ccc3c(NCCN3CCN(c4ccnc5cc(Cl)ccc45)CC3)c2c1	1 µg/mL (≈ 1.88 µM)	
COc1ccc2nc3cc(Cl)ccc3c(Nc3ccc(Nc4ccnc5cc(Cl)ccc45)cc3)c2c1	0.5 µg/mL (≈ 0.978 µM)	
N#CC1(c2ccccc2)CCN(CCNc2ccnc3cc(Cl)ccc23)CC1	10 µg/mL (≈ 25.6 µM)	
